The whole screen tested about 190,000 compounds, of which about 200 (0.11%) were called active.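 How the source made its calls: active means inhibition above 80%; inactive means the rest.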 The list comes from a sample in which actives are over-represented; it also holds similar structures and randomly drawn compounds.

These results are taken from PubChem BioAssay AID1325 (NMMLSC, 2008).

Broad substrate specificity ATP-binding cassette transporter ABCG2 (Homo sapiens), sequence (Q9UNQ0 whole entry, looked up): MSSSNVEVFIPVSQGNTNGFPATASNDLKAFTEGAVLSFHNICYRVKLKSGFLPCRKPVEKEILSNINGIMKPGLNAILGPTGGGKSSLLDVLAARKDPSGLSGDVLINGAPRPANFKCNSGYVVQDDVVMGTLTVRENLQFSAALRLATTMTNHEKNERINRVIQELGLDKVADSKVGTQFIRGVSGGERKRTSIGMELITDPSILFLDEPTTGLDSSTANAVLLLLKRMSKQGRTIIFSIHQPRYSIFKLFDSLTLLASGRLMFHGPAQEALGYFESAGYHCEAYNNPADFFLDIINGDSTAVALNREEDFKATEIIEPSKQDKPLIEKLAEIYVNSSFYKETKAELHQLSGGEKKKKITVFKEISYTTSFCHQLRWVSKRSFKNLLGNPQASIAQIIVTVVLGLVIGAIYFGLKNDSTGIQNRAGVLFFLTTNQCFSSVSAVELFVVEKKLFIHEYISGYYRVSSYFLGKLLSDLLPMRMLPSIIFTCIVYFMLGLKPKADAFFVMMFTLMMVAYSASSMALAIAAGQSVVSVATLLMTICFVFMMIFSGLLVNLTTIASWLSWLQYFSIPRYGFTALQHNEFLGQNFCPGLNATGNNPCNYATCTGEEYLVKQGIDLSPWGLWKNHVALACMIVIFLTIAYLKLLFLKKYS

The experiment has as its target Broad substrate specificity ATP-binding cassette transporter ABCG2 (Homo sapiens) (UniProt Q9UNQ0). Nature of the experiment: ABCG2 efflux pump inhibitors, primary screen, multiplex with ABCB1, IgMXP3 cells, flow cytometry (AID 1325). Conditions: JC-1 efflux, at 6.6 µM, hits give high values. The procedure, abridged:
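Test system: IgMXP3 (ABCG2) plus far-red-tagged CCRF-Adr (ABCB1) cells / Amount: 3 million cells/mL in well / Reagent: JC-1 transporter substrate / Timing: 10 min compound exposure, 25 °C / Signal: flow cytometry, 530 nm JC-1 signal / Read-out: percent efflux inhibition, scaled nicardipine 100% to DMSO 0% / Benchmarks: nicardipine as high control, DMSO as low control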
In the case of `CCOC(=O)c1c(NC(=O)c2ccc(Br)o2)sc2c1CCCC2`, the inhibition is 14.6% (inactive).

Regarding `Cn1nc(C(F)(F)F)c2cc(C(=O)N3CCOCC3)sc21`, the inhibition is 0.03% (inactive).

In the case of `CCOc1ccc(CN2CCN(Cc3ccon3)CC2CCO)cc1` (stereo not drawn), the inhibition was -2.99% (inactive).

As to `Cc1cc(C)cc(NC(=O)Cn2cnc3c(nnn3Cc3ccc(F)cc3)c2=O)c1`, the inhibition is 0.29% (inactive).

Regarding `CC(C)CCN1C(=O)c2ccc(C(=O)Nc3cccc(S(N)(=O)=O)c3)cc2C1=O`, the inhibition was -4.62% (inactive).

Take `CC1(C)CC(=O)c2c(n(S(=O)(=O)c3ccccc3)c3ccc(NS(=O)(=O)c4ccccc4)cc23)C1`: the inhibition was -0.92% (inactive).

`CCC1=NN(C(=O)Cc2ccc([N+](=O)[O-])cc2)C(O)(c2ccc(Br)cc2)C1` (stereo not drawn): the inhibition is 5.42% (inactive).

As to `COc1ccccc1NC(=O)c1c(Br)cnn1C`, the inhibition was 9.25% (inactive).

As to `Clc1ncn(CCOc2ccccc2)c1Cl`, the inhibition was 1.15% (inactive).

Take `O=C(/C=C/c1ccc([N+](=O)[O-])cc1)NCCSCc1ccco1`: the inhibition was 54.6% (inactive).

As to `CC(=O)Nc1sc2c(c1C(c1cccc(F)c1)N1CCN(CCO)CC1)CCCC2` (stereo not drawn), the inhibition is -0.02% (inactive).

For `CC(C)CNC(=O)C(=O)NCc1ccccc1`, the inhibition was 7.35% (inactive).

With `CCNS(=O)(=O)c1ccc(NC(=O)c2cncc(Br)c2)cc1`, the inhibition was 19.8% (inactive).

Turning to `C/C(N)=C(/C#N)C(=O)COC(=O)C1CCN(C(=O)c2ccc(Cl)cc2)CC1`, the inhibition was 6.63% (inactive).

Consider `O=C(NCCCN1CCOCC1)c1ccc([N+](=O)[O-])cc1[N+](=O)[O-]`, for which the inhibition is 1.56% (inactive).

As to `CN1C(=O)/C(=C/C=C2\SCCN2C)OC1=S`, the inhibition is -0.91% (inactive).

As to `CCCCc1ccc(S(N)(=O)=O)cc1`, the inhibition was 3.23% (inactive).

On to `COc1cccc(NC(=O)c2ccc(Cn3cc([N+](=O)[O-])cn3)o2)c1`, for which the inhibition is 89.2% (active).

Take `Cc1c(Cc2ccccc2)c(=O)oc2cc(OCC(N)=O)ccc12`: the inhibition is 0.67% (inactive).

For the molecule `O=C1OCC2=C1C(c1ccccc1)CC(=O)N2c1cccc(F)c1` (stereo not drawn), the inhibition is 10.8% (inactive).

In the case of `O=C(COC(=O)c1ccccc1)Nc1cccc(S(=O)(=O)N2CCOCC2)c1`, the inhibition was 8.84% (inactive).

With `CCC(C(=O)OCC(=O)Nc1ccccc1-c1ccccc1)c1ccccc1` (stereo not drawn), the inhibition was 3.04% (inactive).

Take `Cc1ccc(C(=O)COC(=O)c2cccc(N3C(=O)c4c(C)nc5ccccc5c4C3=O)c2)cc1C`: the inhibition was 15.3% (inactive).

For the molecule `CCOc1ccc(NC(=O)c2cc(C)nc3ccccc23)cc1`, the inhibition was 4.37% (inactive).

`CCOC(=O)C1=C(CC)OC(N)=C(C#N)C1c1ccc(F)cc1F` (stereo not drawn): the inhibition is -0.41% (inactive).

Turning to `Cc1c(Cl)cccc1NC(=S)N(Cc1ccccc1)Cc1cccnc1`, the inhibition is 3.04% (inactive).

Turning to `COc1cccc(OC)c1C(=O)Nc1ccc(Cc2ccncc2)cc1`, the inhibition was 1.46% (inactive).

For the molecule `Cc1ccc2nc(SCc3cn4c(C)cc(C)nc4n3)[nH]c2c1`, the inhibition was 7.53% (inactive).

Regarding `C=CCc1cccc2cc(C(=O)Nc3ccc(NC(C)=O)cc3)c(=O)oc12`, the inhibition is 0.59% (inactive).

Take `Cc1c(Cl)cnc(NC(=O)COC(=O)c2ccc(S(=O)(=O)NCc3ccco3)cc2)c1Cl`: the inhibition was -0.23% (inactive).

Take `N#CC1(C#N)C(C(=O)C23CC4CC(CC(C4)C2)C3)C12CCOCC2` (stereo not drawn): the inhibition was -1.02% (inactive).

Regarding `COc1ccc(C2(CNC(=O)Cc3ccc(OC)c(OC)c3)CCCC2)cc1`, the inhibition was 2.77% (inactive).

Consider `CCc1ccc(NC(=O)c2ccc(Cn3cc([N+](=O)[O-])cn3)cc2)cc1`, for which the inhibition was 1.22% (inactive).

Consider `c1ccc(-n2nnnc2-c2cccnc2)cc1`, for which the inhibition is 1.93% (inactive).

Turning to `COc1cccc(NC(=O)CC(c2ccc(OC(C)C)cc2)c2ccccc2OC)c1` (stereo not drawn), the inhibition is 10.9% (inactive).

In the case of `CC(C)NC(=S)NN=C1CCCCCCCCCCC1`, the inhibition is 5.8% (inactive).

Regarding `O=C(NNC(=S)Nc1ccc(Br)cc1Cl)c1ccco1`, the inhibition is -9.07% (inactive).

For the molecule `NNc1nc2c(Cl)cccc2s1`, the inhibition was -11.1% (inactive).

As to `CCc1nnc(NC(=O)c2cccc(S(=O)(=O)N(C)c3ccc(OC)cc3)c2)s1`, the inhibition was 3.19% (inactive).

Take `Nn1c(SCC(=O)Nc2nccs2)nncc1=O`: the inhibition was 0.11% (inactive).

Turning to `CCc1nnc(NC(=O)Cc2cccs2)s1`, the inhibition was -0.23% (inactive).

Consider `O=C1NC(c2ccc(-c3ccccc3[N+](=O)[O-])o2)C(C(=O)c2ccc(Cl)cc2)C(O)(C(F)(F)F)N1` (stereo not drawn), for which the inhibition is 14.6% (inactive).

On to `COc1cc(NC(=O)c2cccnc2SC)cc(OC)c1`, for which the inhibition was 11.7% (inactive).

Take `COC(=O)c1ccc(CSc2nncn2N)cc1`: the inhibition was -1.84% (inactive).

In the case of `CN(C)C(=O)c1cccn(Cc2cccc(C(F)(F)F)c2)c1=O`, the inhibition was -0.69% (inactive).

Regarding `Cc1cc(C(=O)COC(=O)c2cccs2)c(C)n1-c1c(C)n(C)n(-c2ccccc2)c1=O`, the inhibition was 1.17% (inactive).

For `CCN(C(=O)COC(=O)/C=C/c1nc2ccccc2s1)C1CCS(=O)(=O)C1` (stereo not drawn), the inhibition is 1.28% (inactive).

Take `Cc1nc(N)c(Br)c(C)c1Br`: the inhibition is 2.8% (inactive).

Turning to `CN(/C(=N/S(=O)(=O)c1cccs1)c1ccccc1)c1ccc(O)cc1`, the inhibition is 0.46% (inactive).

For the molecule `COc1cc(N2C(=O)c3ccccc3C2=O)c(Cl)cc1C(=O)OCC(=O)N1CCOCC1`, the inhibition is 2.21% (inactive).

For the molecule `Cc1ncc([N+](=O)[O-])n1CCOC(=O)c1ccc(Br)cc1`, the inhibition is 9.29% (inactive).

As for `O=C(NC1CCN(Cc2ccccc2)CC1)c1cc(Br)c(Br)[nH]1`, the inhibition is 4.52% (inactive).

On to `Cc1cc(C)n(CC(O)CN(c2ccccc2)S(=O)(=O)c2ccc3ccccc3c2)n1` (stereo not drawn), for which the inhibition is 16.1% (inactive).

`C#CCOCCOCCOCCNc1nc(N2CCN(C(=O)[C@H](Cc3ccc(O)cc3)n3cc(C(N)CC(C)C)nn3)CC2)nc(N2CCN(C(=O)[C@H](CCC(=O)O)n3cc(C(N)[C@H](C)CC)nn3)CC2)n1` (stereo partly drawn): the inhibition was -1.91% (inactive).

In the case of `O=C(NCCN1CCOCC1)Nc1cccc(Cl)c1`, the inhibition is 4.87% (inactive).

Turning to `CCOc1ccc(C(CC(=O)O)NC(=O)C23CC4CC(CC(C4)C2)C3)cc1OC` (stereo not drawn), the inhibition is -1.01% (inactive).

For `Cc1ccc(N2C(=O)SC(N(CC(=O)O)c3ccc(C)cc3)C2=O)cc1` (stereo not drawn), the inhibition is 1.16% (inactive).

For the molecule `CCC1CCCCN1C(=S)Nc1ccc(SC(F)F)cc1` (stereo not drawn), the inhibition was 0% (inactive).
